Results from different studies.
Each line is one published result; the experiments were not run side by side. pIC50: −log10 of the molar value.
Cell line: THP-1

CCn1c(-c2nnc(NC(=O)c3cc4c([nH]c5ccccc54)c(-c4cc(OC)c(OC)c(OC)c4)n3)s2)cc2ccccc21  pIC50 (cell growth or viability; MTT; 72 h): 4.40
CC(C)NC[C@@H](O)c1ccc(O)c(O)c1  pIC50 (TNF-α release; inhibitor; 17 h; LPS-stimulated): 7.15
Cn1c(-c2nnc(NC(=O)c3cc4c([nH]c5ccccc54)c(-c4ccc(F)cc4)n3)s2)cc2ccccc21  pIC50 (cell growth or viability; MTT; 72 h): 4.48
O=C(O)c1ccc(CN2CCC(CN[C@@H]3C[C@H]3c3ccccc3)CC2)cc1  pIC50 (cell growth or viability; MTS; 6 days): < 4.30
Cl.NCc1ccc(-c2nc(-c3ccc(Oc4ccc(C(F)(F)F)cc4)cc3)no2)cc1  IC50 (cell growth or viability; LDH; 24 h): 4.4 µg/mL
Cc1ccc(S(=O)(=O)/C=C/C#N)cc1  pIC50 (TNF-α release; inhibitor; 17 h; LPS-stimulated): 5.91
CC(C)[C@H](N)C(=O)N1CCC[C@H]1B(O)O  pIC50 (cell growth or viability; ATP luminescence; 48 h): 6.69
CCn1c(-c2nnc(NC(=O)c3cc4c([nH]c5ccccc54)c(-c4ccc(OC)cc4)n3)s2)cc2ccccc21  pIC50 (cell growth or viability; MTT; 72 h): 4.31
NCCc1c[nH]cn1  pIC50 (TNF-α release; inhibitor; 17 h; LPS-stimulated): 5.72
COc1ccc(-c2nc(C(=O)Nc3nnc(-c4cc5ccccc5[nH]4)s3)cc3c2[nH]c2ccccc23)cc1  pIC50 (cell growth or viability; MTT; 72 h): 5.50
CC[C@@H](C)[C@H](N)C(=O)N1Cc2ccccc2C1  pIC50 (cell growth or viability; ATP luminescence; 48 h): 5.60
O=C(Nc1nc2ccccc2n1CCN1CCOCC1)c1cccc([N+](=O)[O-])c1  pIC50 (TNF-α release; inhibitor; 17 h; LPS-stimulated): 5.95
COc1cc2nccc(Oc3ccc(NC(=O)C4(C(=O)Nc5ccc(F)cc5)CC4)cc3)c2cc1OC  pIC50 (cell growth or viability; trypan blue; 72 h): 5.53
NC[C@H](O)c1ccc(O)c(O)c1  pIC50 (TNF-α release; inhibitor; 17 h; LPS-stimulated): 7.00
O=C(Nc1nnc(-c2cc3ccccc3[nH]2)s1)c1cc2c([nH]c3ccccc32)c(-c2ccccc2)n1  pIC50 (cell growth or viability; MTT; 72 h): 5.45
O=[N+]([O-])c1c[nH]nc1-c1nc(-c2ccc3oc4ccccc4c3c2)no1  IC50 (cell growth or viability; LDH; 24 h): 9.8 µg/mL
COc1cc(/C=C/C(=O)CC(=O)/C=C/c2ccc(O)c(OC)c2)ccc1O  IC50 (cell growth or viability; MTT; 48 h): 24 µg/mL
C=C1C(=O)O[C@H]2[C@H]1CC/C(C)=C/CC[C@@]1(C)O[C@@H]21  pIC50 (TNF-α release; inhibitor; 17 h; LPS-stimulated): 5.89
COc1ccc(-c2nc(C(=O)Nc3nnc(-c4cc5ccccc5n4C)s3)cc3c2[nH]c2ccccc23)cc1  pIC50 (cell growth or viability; MTT; 72 h): 4.84
COc1cccc2c1C(=O)c1c(O)c3c(c(O)c1C2=O)C[C@@](O)(C(=O)CO)C[C@@H]3O[C@H]1C[C@H](N)[C@H](O)[C@H](C)O1  IC50 (cell growth or viability; MTT; 48 h): 2.7 µg/mL
